Measured values reported in ChEMBL document CHEMBL3779860, “A Designed Tryptophan- and Lysine/Arginine-Rich Antimicrobial Peptide with Therapeutic Potential for Clinical Antibiotic-Resistant Candida albicans Vaginitis” (J Med Chem, 2016).
Values after ≈ are worked out from the molar mass of the structure shown. Active and inactive are the calls of the source. No cut-off for these calls is given here.

How the values were obtained:
[1] = system: Bacillus subtilis; assay: Antimicrobial activity against Bacillus subtilis assessed as inhibition of […] growth after 16 hrs by broth dilution method; assay type: functional
Method in brief: (§1)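 Broth dilution in LB broth; 100 µL of 2 × 10^5 CFU/mL bacterial suspension plus 10 µL sample (stock series in 0.9% NaCl) in 90 µL broth, 37°C for 16 h. Growth read as A600; MIC is the lowest concentration completely inhibiting growth. Mean of three independent experiments run in duplicate.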

[2] = system: Escherichia coli; assay: Antimicrobial activity against Escherichia coli ATCC 25922 assessed as inhibition of […] growth after 16 hrs by broth dilution method; assay type: functional; details: ATCC 25922, 16 h; method in brief: as §1
[3] = system: Staphylococcus aureus; assay: Antimicrobial activity against Staphylococcus aureus ATCC 2592 assessed as inhibition of […] growth after 16 hrs by broth dilution method; assay type: functional; details: ATCC 2592, 16 h; method in brief: as §1
[4] = system: Mus musculus; assay: (§2) Antiinflammatory activity in antibiotic resistant Candida albicans clinical isolate 08030809 induced mouse vaginitis model assessed as microabscess number in vaginal tissue at 200 ug administered as intravaginal instillation measured after 16 days by hematoxylin-eosin staining based microscopic method (reference value: 61); assay type: functional, Vagina
Method in brief: (§3)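 Mice given weekly subcutaneous estradiol valerate (0.5 mg in 0.1 mL vegetable oil) 72 h before infection. Infected intravaginally with 20 µL of 10^7 CFU/mL C. albicans 08030809. Intravaginal instillation of 20 µL daily for 16 days. Vaginal canals excised after lavage, formalin-fixed, paraffin-embedded, HE-stained. Microabscesses counted per high-power field over 6 fields per section, three independent experiments.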

[5] = system: Mus musculus; assay: Antiinflammatory activity in antibiotic resistant Candida albicans clinical isolate 08030809 induced mouse vaginitis model assessed as reduction in TNF-alpha secretion in vaginal tissue at 10 mg/ml administered as intravaginal instillation measured on day 10 by ELISA; assay type: functional, organism-based; details: Vagina
Method in brief: (§4)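 Same estradiol-primed mouse model, infected intravaginally with C. albicans 08030809 and treated by intravaginal instillation (20 µL/mouse). Vaginal canals excised on day 10 of treatment and homogenised in 0.9% NaCl. Supernatant taken after 2,000 g for 15 min. TNF-α, IL-6, IL-1β and IL-10 measured by ELISA. Mean ± SE of three independent experiments; unpaired t-test versus vehicle.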

[6] = system: Mus musculus; assay: Antiinflammatory activity in antibiotic resistant Candida albicans clinical isolate 08030809 induced mouse vaginitis model assessed as reduction in IL-6 secretion in vaginal tissue at 10 mg/ml administered as intravaginal instillation measured on day 10 by ELISA; assay type: functional, organism-based; details: Vagina; method in brief: as §4
[7] = system: Mus musculus; assay: Antiinflammatory activity in antibiotic resistant Candida albicans clinical isolate 08030809 induced mouse vaginitis model assessed as reduction in IL-1beta secretion in vaginal tissue at 10 mg/ml administered as intravaginal instillation measured on day 10 by ELISA; assay type: functional, organism-based; details: Vagina; method in brief: as §4
[8] = system: Mus musculus; assay: Antiinflammatory activity in antibiotic resistant Candida albicans clinical isolate 08030809 induced mouse vaginitis model assessed as reduction in IL-10 secretion in vaginal tissue at 10 mg/ml administered as intravaginal instillation measured on day 10 by ELISA; assay type: functional, organism-based; details: Vagina; method in brief: as §4
[9] = system: Candida albicans; assay: Antimicrobial activity against antibiotic resistant Candida albicans clinical isolate 08030809 in mouse vaginitis model assessed as colony count in lavage liquid of vagina at 10 mg/ml administered as intravaginal instillation measured on day 16; assay type: functional
[10] = system: Mus musculus; assay: as §2, with “on day 6” for “after 16 days”; assay type: functional, Vagina; method in brief: as §3
[11] = system: Candida albicans; assay: Antimicrobial activity against antibiotic resistant Candida albicans clinical isolate 08030809 assessed as clone count at 10 mg/ml after 1 min by colony counting assay (reference value: 62 +/- 7 CFU); assay type: functional
[12] = system: Candida albicans; assay: Antimicrobial activity against antibiotic resistant Candida albicans clinical isolate 08030809 assessed as clone count at 10 mg/ml after 10 mins by colony counting assay (reference value: 102 +/- 11 CFU); assay type: functional
[13] = system: Candida albicans; assay: Antimicrobial activity against antibiotic resistant Candida albicans clinical isolate 08030809 assessed as clone count at 10 mg/ml after 30 mins by colony counting assay (reference value: 156 +/- 16 CFU); assay type: functional
[14] = system: Candida albicans; assay: Antimicrobial activity against antibiotic resistant Candida albicans clinical isolate 08030809 assessed as clone count at 10 mg/ml after 1 hr by colony counting assay (reference value: 228 +/- 23 CFU); assay type: functional
[15] = system: Candida albicans; assay: Antimicrobial activity against antibiotic resistant Candida albicans clinical isolate 08030809 assessed as clone count at 10 mg/ml after 3 hrs by colony counting assay (reference value: 3687 +/- 543 CFU); assay type: functional
[16] = system: Candida albicans; assay: Antimicrobial activity against antibiotic resistant Candida albicans clinical isolate 08030809 assessed as clone count at 10 mg/ml after 6 hrs by colony counting assay (reference value: 14536 +/- 2467 CFU); assay type: functional
[17] = system: Candida albicans; assay: Antimicrobial activity against antibiotic resistant Candida albicans clinical isolate 08030809 assessed as clone count at 10 mg/ml after 12 hrs by colony counting assay (reference value: 54153 +/- 8769 CFU); assay type: functional
[18] = system: Candida albicans; assay: Antimicrobial activity against antibiotic resistant Candida albicans clinical isolate 08030809 assessed as clone count at 10 mg/ml after 24 hrs by colony counting assay (Rvb > 10^5 CFU); assay type: functional
[19] = system: Candida albicans; assay: Antimicrobial activity against antibiotic resistant Candida albicans clinical isolate 08030809 in mouse vaginitis model assessed as decrease in colony count in lavage liquid of vagina at 10 mg/ml administered as intravaginal instillation measured on day 16; assay type: functional; details: isolate 08030809, Vagina, topical, 384 h
[20] = system: Candida albicans; assay: Effect on cell membrane integrity in antibiotic resistant Candida albicans clinical isolate 08030809 at 20 ug/ml measured every 2 mins upto 20 mins by SYTOX green nucleic acid staining-based fluorescence assay; assay type: functional, organism-based
Method in brief: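 Exponential-phase C. albicans 08030809 was washed and resuspended at 10^6 CFU/mL in 10 mM PBS pH 7.4. Cells were loaded with 0.1 µM (final) SYTOX Green for 15 min at 37°C with shaking, then test samples were added. Fluorescence (ex 488/em 530 nm) was recorded every 2 min as RFU. Mean ± SE of five independent experiments.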

[21] = system: Candida albicans; assay: Antimicrobial activity against Candida albicans ATCC 2002 assessed as inhibition of yeast growth after 16 hrs by broth dilution method; assay type: functional; details: ATCC 2002, 16 h
Method in brief: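 Broth microdilution in Sabouraud liquid medium. Samples are stocks in 0.9% NaCl, 10 µL added to 90 µL broth plus 100 µL of 2 × 10^5 CFU/mL yeast suspension. Incubated 16 h at 28°C, growth read by A600. MIC is the lowest concentration completely inhibiting growth; mean of three independent experiments.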

[22] = Induction of hemolysis in human RBC at 320 ug/mL after 30 mins; assay type: cell-based, Erythrocyte; details: red blood cells, read-out: Activity
Method in brief: (§5)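 Serial dilutions were incubated with human erythrocytes for 30 min at 37°C. Supernatant absorbance was read at 540 nm after centrifugation. Hemolysis is expressed as % of the 1% Triton X-100 lysis value, pooled from three independent experiments. The highest concentration tested was 320 µg/mL.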

[23] = Hemolytic activity in human RBC after 30 mins; assay type: ADME, cell-based, Erythrocyte; details: for HC10: erythrocyte, 0.5 h; for HC50 at 0.5 h: red blood cells; method in brief: as §5

CC1(C)S[C@@H]2[C@H](NC(=O)[C@H](N)c3ccccc3)C(=O)N2[C@H]1C(=O)O [AMPICILLIN]
MIC [1]: 0.02 µg/mL (≈ 0.0572 µM)
MIC [2]: 18.7 µg/mL (≈ 53.5 µM)
MIC [3]: 0.15 µg/mL (≈ 0.429 µM)

Clc1ccccc1C(c1ccccc1)(c1ccccc1)n1ccnc1 [CLOTRIMAZOLE]
Activity [4]: 10
Activity [5]: inactive
Activity [6]: inactive
Activity [7]: inactive
Activity [8]: inactive
Activity [9]: 1.2 ×10⁴ CFU/ml
Activity [10]: 18
Activity [11]: 42 CFU
Activity [12]: 64 CFU
Activity [13]: 106 CFU
Activity [14]: 178 CFU
Activity [15]: 533 CFU
Activity [16]: 2674 CFU
Activity [17]: 15789 CFU
Activity [18]: 57425 CFU
inhibition in vivo at 10000 µg/mL [19]: 38%
Activity [20]: inactive

OC(Cn1cncn1)(Cn1cncn1)c1ccc(F)cc1F [FLUCONAZOLE]
MIC [21]: 18.7 µg/mL (≈ 61.1 µM)

H-KFFRKLKKSVKKRAKEFFKKPRVIGVSIPF-OH
hemolysis at 0.5 h, 320 ug/mL [22]: 7.4%
HC10 [23]: > 320 µg/mL
HC50 at 0.5 h [23]: > 320 µg/mL
MIC [21]: 4.7 µg/mL
MIC [1]: 9.38 µg/mL
MIC [2]: 2.34 µg/mL
MIC [3]: > 100 µg/mL

H-VKRFKKFFRKFKKSV-NH2 [listing 1 of 2 here]
hemolysis at 0.5 h, 320 ug/mL [22]: 7.5%
HC10 [23]: > 320 µg/mL
HC50 at 0.5 h [23]: > 320 µg/mL

H-VKRFKKFFRKFKKSV-NH2 [listing 2 of 2 here]
MIC [21]: 9.38 µg/mL
MIC [1]: > 100 µg/mL
MIC [2]: 37.5 µg/mL
MIC [3]: > 100 µg/mL

H-VKRFKKFFRKLKKSV-NH2
hemolysis at 0.5 h, 320 ug/mL [22]: 9.7%
HC10 [23]: > 320 µg/mL
HC50 at 0.5 h [23]: > 320 µg/mL
MIC [21]: 18.8 µg/mL
MIC [1]: 75 µg/mL
MIC [2]: 18.8 µg/mL
MIC [3]: > 100 µg/mL

H-VKRWKKFWRKWKKWW-NH2 [listing 1 of 2 here]
hemolysis at 0.5 h, 320 ug/mL [22]: 27.6%
HC10 [23]: 51.7 µg/mL
HC50 at 0.5 h [23]: > 320 µg/mL

H-VKRWKKFWRKWKKWW-NH2 [listing 2 of 2 here]
MIC [21]: 2.34 µg/mL
MIC [1]: 4.69 µg/mL
MIC [2]: 18.8 µg/mL
MIC [3]: 4.69 µg/mL

H-VKRWKKWWRKLKKSV-NH2
hemolysis at 0.5 h, 320 ug/mL [22]: 8.7%
HC10 [23]: > 320 µg/mL
HC50 at 0.5 h [23]: > 320 µg/mL
MIC [21]: 9.38 µg/mL
MIC [1]: > 100 µg/mL
MIC [2]: 18.8 µg/mL
MIC [3]: > 100 µg/mL

H-VKWRWKKWRWKWKWKV-NH2 [listing 1 of 2 here]
hemolysis at 0.5 h, 320 ug/mL [22]: 17.6%
HC10 [23]: 178.3 µg/mL
HC50 at 0.5 h [23]: > 320 µg/mL

H-VKWRWKKWRWKWKWKV-NH2 [listing 2 of 2 here]
MIC [21]: > 100 µg/mL
MIC [1]: > 100 µg/mL
MIC [2]: > 100 µg/mL
MIC [3]: > 100 µg/mL

H-VKWRWKWKWRWKWKWKV-NH2
hemolysis at 0.5 h, 320 ug/mL [22]: 30.8%
HC10 [23]: 62.8 µg/mL
HC50 at 0.5 h [23]: > 320 µg/mL
MIC [21]: > 100 µg/mL
MIC [1]: > 100 µg/mL
MIC [2]: > 100 µg/mL
MIC [3]: > 100 µg/mL
